Measurements gathered from unrelated publications.
JAK2 JH1: Tyrosine-protein kinase JAK2, JH1 (JAK2, Homo sapiens, UniProt O60674)
JAK2: Tyrosine-protein kinase JAK2 (JAK2, Homo sapiens, UniProt O60674)

| Structure (SMILES) | target | observed | mode | method | concentration | measurement | value |
| --- | --- | --- | --- | --- | --- | --- | --- |
| CN(C(=O)c1ccccc1)c1cc(N(C)c2ccc3c(c2)CCc2ccc(C(=O)NCCN4CCOCC4)cc2C3=O)ccc1F | JAK2 JH1 | cell-free assay | – | competition with immobilised ligand | 1 µM | remaining binding | 100% |
| CCN(CC)CCNC(=O)c1c(C)[nH]c(/C=C2\C(=O)Nc3ccc(F)cc32)c1C | JAK2 | cell-free assay | – | – | 0.5 µM | remaining signal | 88.8% |
| C[C@H]1CCN(c2nccc(-c3cnn4ncccc34)n2)C1 | JAK2 JH1 | cell-free assay | – | – | 1 µM | remaining signal | 70% |
| FC(F)(F)Oc1cccc(-c2cnc3ccc(-c4ccncc4)nn23)c1 | JAK2 | enzyme activity | inhibitor | radiometric | 1 µM | activity vs control | 74% |
| O=C(NCCCNc1nc(Nc2cccc(NC(=O)N3CCCC3)c2)ncc1I)c1cccs1 | JAK2 | enzyme activity | inhibitor | radiometric | 1 µM | remaining activity | 6% |
| CC(=O)N1CCC(c2ccc(C(=O)NC(=N)N)cc2C(F)(F)F)CC1 | JAK2 JH1 | cell-free assay | – | competition with immobilised ligand | 1 µM | remaining binding | 100% |
| Cc1sc(C(=O)NC2COC2)cc1-n1cc(NC(=O)Nc2c(F)cccc2Cl)cn1 | JAK2 | enzyme activity | inhibitor | – | 10 µM | remaining activity | 95% |
| CCCS(=O)(=O)Nc1ccc(F)c(C(=O)c2c[nH]c3ncc(-c4ccc(Cl)cc4)cc23)c1F | JAK2 JH1 | enzyme activity | inhibitor | – | 1 µM | inhibition | < 10% |
| COc1cc2ncnc(Nc3ccc(Oc4ccccc4)cc3C)c2cc1OC | JAK2 | enzyme activity | inhibitor | – | 1 µM | inhibition | -6% |
| Cc1cc(NC(=O)c2cccc3cc(-c4cccc5[nH]nc(N)c45)ccc23)ccc1F | JAK2 | enzyme activity | inhibitor | – | 0.1 µM | activity vs control | 78% |
| CCS(=O)(=O)c1cc2cc(C[C@@](O)(CC(C)(C)c3ccc(F)cc3C(N)=O)C(F)(F)F)[nH]c2cn1 | JAK2 JH1 | cell-free assay | – | competition with immobilised ligand | 1 µM | remaining binding | 100% |
| O=C(CSc1nc2nccnc2c(=O)n1CCc1ccccc1)Nc1nccs1 | JAK2 JH1 | enzyme activity | inhibitor | – | 10 µM | inhibition | 2% |
| Cc1ccc(NC(=O)c2ccc(CN3CCN(C)CC3)cc2)cc1Nc1nc(-c2cccnc2)cs1 | JAK2 | cell-free assay | – | – | 0.5 µM | remaining signal | 96.3% |
| CN([C@@H]1CCc2c(CC(=O)O)c3cc(S(C)(=O)=O)ccc3n2C1)S(=O)(=O)c1ccc(F)cc1 | JAK2 JH1 | cell-free assay | – | competition with immobilised ligand | 1 µM | remaining binding | 100% |
| c1cc(CN2CCOCC2)cc(Nc2ncc(C3CC3)c(NCCc3c[nH]cn3)n2)c1 | JAK2 | enzyme activity | inhibitor | radiometric | 1 µM | remaining activity | 82% |
| C=CC(=O)Nc1cc(Nc2nccc(Nc3cc(Cl)c(F)cc3C(C)(C)O)n2)c(OC)cc1N1CC[C@@H](N(C)C)C1 | JAK2 | enzyme activity | inhibitor | – | 1 µM | inhibition | 2% |
| CS(=O)(=O)Nc1cccc(-c2csc(NC(=O)CSc3nc4nccnc4c(=O)n3CCc3ccccc3)n2)c1 | JAK2 | enzyme activity | inhibitor | – | 10 µM | inhibition | -7% |

| Structure (SMILES) | target | observed | mode | method | concentration | measurement | value |
| --- | --- | --- | --- | --- | --- | --- | --- |
| Cc1ccc(Nc2nccc(N(C)c3ccc4c(C)n(C)nc4c3)n2)cc1S(N)(=O)=O | JAK2 | enzyme activity | inhibitor | – | 10 µM | inhibition | 36% |
| CO[C@@H](C)c1c(Nc2ccc([C@@H](N(C)C(=O)C3CCS(=O)(=O)CC3)C(F)(F)F)cc2)cnc2cc(Cl)nn12 | JAK2 JH1 | cell-free assay | – | competition with immobilised ligand | 1 µM | remaining binding | 98% |
| COc1cc2ncnc(Nc3ccc(Oc4ccccc4)c(C)c3C)c2cc1OC | Tyrosine-protein kinase JAK2, JH1 (JAK2, Homo sapiens, UniProt O60674, V617F) | enzyme activity | inhibitor | – | 1 µM | inhibition | -4% |
| N#CCCc1ccc2c(c1)-c1[nH]c3ccc([N+](=O)[O-])cc3c1CC(=O)N2 | JAK2 | cell-free assay | – | – | 0.5 µM | remaining signal | 93% |
| Cc1nn(CC(F)(F)F)cc1Nc1nccc(NCCCNC(=O)C2CCC2)n1 | JAK2 | enzyme activity | inhibitor | radiometric | 1 µM | remaining activity | 114% |
| CC(C)(C)c1nc2c3cc[nH]c(=O)c3c3cc(F)ccc3c2[nH]1 | JAK2 | cell-free assay | – | – | 0.5 µM | remaining signal | 1.37% |
| O=C(NCCCNc1nc(Nc2cccc(NC(=O)N3CCCC3)c2)ncc1Br)C1CCC1 | JAK2 | enzyme activity | inhibitor | radiometric | 1 µM | remaining activity | 10% |
| COc1cccc(CNC(=O)c2nc3scc(COCc4ccc(C(=O)O)cc4)c3c(=O)[nH]2)c1 | JAK2 JH1 | cell-free assay | – | competition with immobilised ligand | 1 µM | remaining binding | 100% |
| CC/C(=N\NC(=O)NCc1cccc(O)c1)c1ccc(O)c(C)c1O | JAK2 | enzyme activity | inhibitor | – | 0.1 µM | inhibition | 1% |
| FC(F)c1nc2ccccc2n1-c1nc(N2CCOCC2)nc(N2CCOCC2)n1 | JAK2 | enzyme activity | inhibitor | – | 10 µM | remaining activity | 79% |
| CN(c1nccc(-c2cnn3ncccc23)n1)C1CC1 | JAK2 JH1 | cell-free assay | – | – | 1 µM | remaining signal | 100% |
| Cc1nn(CC(F)(F)F)cc1Nc1ncc(Br)c(NCCc2cnc[nH]2)n1 | JAK2 | enzyme activity | inhibitor | radiometric | 1 µM | remaining activity | 106% |
| CC(C)c1ccc(NC(=O)c2cccs2)c(-c2nc3ccccc3[nH]c2=O)c1 | JAK2 | enzyme activity | inhibitor | – | 1 µM | activity vs control | 123% |
| O=C(NCCCC1CCCCC1)c1ccc(CNC(=O)c2cnn(-c3ccccc3)c2C(F)(F)F)cc1 | JAK2 JH1 | cell-free assay | – | competition with immobilised ligand | 0.1 µM | remaining binding | 100% |
| O=C(NCCCNc1nc(Nc2cccc(NC(=O)N3CCCC3)c2)ncc1C1CC1)C1CCC1 | JAK2 | enzyme activity | inhibitor | radiometric | 1 µM | remaining activity | 68% |
| C[C@H](NC(=O)c1cnc2n1[C@](C)(Cc1ccc(C#N)cc1)C(=O)N2c1cc(Cl)c(F)c(Cl)c1)C(=O)NC1(c2ccccn2)CC1 | JAK2 JH1 | cell-free assay | – | competition with immobilised ligand | 1 µM | remaining binding | 100% |
| Cc1nn(CC(F)(F)F)cc1Nc1nccc(NCCc2cnc[nH]2)n1 | JAK2 | enzyme activity | inhibitor | radiometric | 1 µM | remaining activity | 89% |
